Screening results (PubChem)
CRFBP-R2 block = antagonists of CRF-BP/CRF-R2 complex, primary screen, cell-based, HEK293, calcium dye fluorescence, uHTS. CRF-induced calcium fluorescence. inhibition, % at 11.8 µM. 350,000 tested, 0.59% active;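 active = inhibition of the ligand-induced calcium signal above about 50% at the single tested concentration, limit read from the data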
RTF Ca sens act = cardiac RTF calcium sensitivity activators, primary screen, biochemical, IANBD-TnC fluorescence, EC20 calcium. activation, % at 7.2 µM. 340,000 tested, 0.24% active. Troponin I, cardiac muscle (Homo sapiens) + Troponin T, cardiac muscle (Homo sapiens) + …. IANBD-labeled TnC RTF fluorescence at EC20 calcium; 0% EC20 calcium, 100% full calcium;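 active = activation above the mean over all tested compounds plus 3 SD, cut at about 30% in these data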;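 also: rise in fluorescence read as greater calcium sensitivity of cardiac thin filaments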
RTF Ca sens inh = cardiac RTF calcium sensitivity inhibitors, primary screen, biochemical, IANBD-TnC fluorescence, EC70 calcium; Troponin I, cardiac muscle (Homo sapiens) + Troponin T, cardiac muscle (Homo sapiens) + …; IANBD-labeled cardiac RTF, Ca2+ fluorescence; inhibition, % at 7.15 µM; 340,000 tested, 0.12% active; AID 493244, 2011;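 active = inhibition above the mean inhibition of all tested compounds plus 3 SD, cut at about 17% in these data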;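 also: assay run at fixed EC70 calcium of 1.6 mM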
DDE Tn6 FP inh = inhibitors of Tn6 peptide binding to fibrin DD(E), primary screen, biochemical, fluorescence polarization, human fibrin, Tn6 probe | Fibrin DD(E) TRITC-Tn6 fluorescence polarization displacement | inhibition, % at 8.3 µM | AID 720509, 2013 | 370,000 tested, 0.21% active | Fibrinogen beta chain (Homo sapiens), P02675;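 active = inhibition above a per-campaign cutoff: mean of compounds within control limits plus 3 SD, cut at about 15% in these data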
Target sequence (P02675 whole entry, looked up): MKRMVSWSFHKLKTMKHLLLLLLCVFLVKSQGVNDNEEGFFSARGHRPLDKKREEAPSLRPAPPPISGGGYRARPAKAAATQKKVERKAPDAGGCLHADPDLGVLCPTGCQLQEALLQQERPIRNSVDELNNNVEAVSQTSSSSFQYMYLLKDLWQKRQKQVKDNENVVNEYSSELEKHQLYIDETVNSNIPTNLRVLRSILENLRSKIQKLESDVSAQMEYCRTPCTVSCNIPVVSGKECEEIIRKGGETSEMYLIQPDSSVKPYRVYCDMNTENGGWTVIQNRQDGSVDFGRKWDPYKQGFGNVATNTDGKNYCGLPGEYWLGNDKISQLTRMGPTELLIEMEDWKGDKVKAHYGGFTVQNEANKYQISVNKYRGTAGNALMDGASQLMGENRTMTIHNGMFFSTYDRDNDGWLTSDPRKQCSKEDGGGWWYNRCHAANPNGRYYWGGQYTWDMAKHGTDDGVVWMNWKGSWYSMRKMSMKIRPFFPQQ
CRFR2-BP ag = agonists of CRF-BP/CRF-R2 complex, primary screen, cell-based, HEK293, calcium dye fluorescence, uHTS; CRF-binding protein / CRF receptor 2 complex (human); calcium dye fluorescence (FLIPR); percent of saturating CRF peptide response; activation, % at 13.2 µM; 350,000 tested, 0.46% active;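 active = activation of at least 50%, plus an integration ratio under a set limit after plate pattern correction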
Tn7 DDE FP = inhibitors of Tn7 peptide binding to fibrin DD(E), primary screen, biochemical, fluorescence polarization, human fibrin, Tn7 probe. 370,000 tested, 0.13% active. FP displacement of FITC-Tn7 peptide from fibrin DD(E); 0% = median of compound wells per plate. inhibition, % at 8.3 µM. Fibrinogen beta chain (Homo sapiens), P02675;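 active = inhibition above the mean of compounds falling within the control limits plus 3 SD of them, cut at about 14% in these data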
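System: human fibrin DD(E); quantity: Fibrin-DD(E) at 2 µM final; also added: fluorescent Tn7 probe at 0.1 µM; compound dosing: single nominal test concentration of 8.3 µM per compound; schedule: 10 min preincubation, 3 h with tracer, room temperature; detection: fluorescence polarization of the labelled Tn7 tracer; repeats: one replicate per compound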
Each line names hits and unclear results; the compound was inactive in the other large screens. Most compounds without a hit are left out; they make up all but 1.4% or so of the library.

C[C@H](NC(=O)C1CCN(S(=O)(=O)c2ccccc2)CC1)C(=O)NCc1cccnc1	none (no result: RTF Ca sens act, RTF Ca sens inh)
CCCC1(CCC)NC(=O)N(CC(=O)Nc2ccc(Cl)c(S(=O)(=O)N3CCOCC3)c2)C1=O	CRFBP-R2 block 69.1
COc1ccc(NC(=O)c2ccc(NC(=O)C(C)C)cc2)c([N+](=O)[O-])c1	none
Cc1ccsc1C(=O)OCC(=O)NCc1cccs1	none (no result: RTF Ca sens act, RTF Ca sens inh)
CCCCn1c(N)c(N(CC)C(=O)Cc2ccc(S(=O)(=O)N3CCOCC3)s2)c(=O)[nH]c1=O	none
CC(=O)c1sc(NC(=O)C=C(C)C)nc1C	none
CC(C)[C@H](NC(=O)OC(C)(C)C)C(=O)N/N=C/c1ccc2nccnc2c1	CRFBP-R2 block 92.3
N#Cc1c(-c2ccc(Cl)cc2)n(O)c2ccccc12	CRFBP-R2 block 62.8, CRFR2-BP ag 56.9 (no result: DDE Tn6 FP inh, Tn7 DDE FP)
COc1ccc(-c2nc(SCC(=O)N(CC(C)C)c3c(N)n(Cc4ccccc4)c(=O)[nH]c3=O)n[nH]2)cc1	none
Cc1ccc(N2C(=O)CSC2c2cccs2)cc1 (stereo not given)	none
COc1ccc(C(=O)O/N=C(\N)Cc2ccc(Cl)c(Cl)c2)cc1OC	CRFBP-R2 block 110
C#CCNC(=O)C[C@H]1C[C@@]2(C(=O)OC)C(=C[C@H](COCc3ccccc3)O[C@@H]2C)N(CCCCCCCC)C1=O	none (no result: CRFBP-R2 block, RTF Ca sens act, RTF Ca sens inh, CRFR2-BP ag)
CC(C)[C@@H](N)C(=O)N/N=C/c1ccc2nccnc2c1	none
Cc1ccc(C)c(NC(=S)NCCCN2CCOCC2)c1	CRFBP-R2 block 125.5
COc1ccccc1-c1sc2ccccc2c1-c1cnc(N2CCOCC2)nc1	none (no result: CRFBP-R2 block, RTF Ca sens act, RTF Ca sens inh, CRFR2-BP ag)
O=C(CCc1ccccc1)N[C@H]1[C@H](OC(=O)c2cnccn2)CCC[C@@]12C(=O)N(Cc1ccccc1)c1ccccc12	none (no result: CRFBP-R2 block, RTF Ca sens act, RTF Ca sens inh, CRFR2-BP ag)
Cc1ccc(N=Nc2c(C)[nH]n(C(N)=S)c2=O)cc1C	none
O=C(N[C@@H](Cc1ccccc1)C(=O)N1CCC2CCN(S(=O)(=O)c3ccccc3)CC21)[C@@H]1CCCN1 (stereo not given in full)	none (no result: CRFBP-R2 block, RTF Ca sens act, RTF Ca sens inh, CRFR2-BP ag)
CCCC(=O)OCC(=O)NCc1ccc(Cl)cc1	none
N#C[C@@H]1N[C@H](CO)[C@@H]1c1ccccc1	none (no result: CRFBP-R2 block, RTF Ca sens act, RTF Ca sens inh, CRFR2-BP ag)
CC(=O)Nc1ccc(C(CCCc2ccccc2)C2=CCCCC2)cc1 (stereo not given)	none (no result: CRFBP-R2 block, RTF Ca sens act, RTF Ca sens inh, CRFR2-BP ag)
Nc1ccc(N2CCN(CCCCN3C(=O)C4CCCN4C3=O)CC2)cc1 (stereo not given)	DDE Tn6 FP inh 50.4
O=C(Nc1ccc(C(=O)NCCCN2CCN(c3ccc(F)cc3)CC2)cc1)C1=CSCCO1	CRFR2-BP ag 62.0
Cc1c(Cl)ccc2c1NC(=O)C21NC(CCC(N)=O)[C@H]2C(=O)N(c3ccc(Cl)cc3)C(=O)[C@H]21 (stereo not given in full)	CRFBP-R2 block 50
O=C(N/N=C/c1cc(Cl)cc(Cl)c1O)c1ccncc1	CRFR2-BP ag 109.1
CCN1/C(=C2\SC(=S)N(Cc3ccccc3)C2=O)Sc2ccccc21	CRFR2-BP ag 51.3
S=C(NCc1ccccc1)Nc1ccc(Cl)cc1	CRFBP-R2 block 57.2
CC(C)CN(C(=O)COC(=O)/C=C/c1ccc(Cl)c(Cl)c1)c1c(N)n(Cc2ccccc2)c(=O)[nH]c1=O	none
Cc1ccn2cc(CSc3ccccc3N)nc2c1	CRFBP-R2 block 61.1
Cc1ccc(NC(=O)c2ccccc2NS(=O)(=O)c2ccc(Cl)s2)cc1	CRFBP-R2 block 79.7, CRFR2-BP ag 64.6
O=C(CSc1nc2ccccc2n1CCc1ccccc1)NC1CCS(=O)(=O)C1 (stereo not given)	CRFBP-R2 block 60
Cc1cc(C)cc(N(C(=O)c2nsc(Cl)c2Cl)C(C(=O)NC2CCCC2)c2ccc(O)cc2)c1 (stereo not given)	CRFBP-R2 block 72.7
C(=Cc1cnc2ccccc2n1)c1ccc2c(c1)OCO2	CRFR2-BP ag 99.5 (no result: RTF Ca sens act, RTF Ca sens inh)
CC(C)(C)c1ccc(/C=C2\Oc3cc(O)ccc3C2=O)cc1	none
O=C(CCN1C(=O)/C(=C\c2cccc(Br)c2)SC1=S)N1CCOCC1	CRFBP-R2 block 63.8
CCOC(=O)C1CCN(c2ncnc3c2nnn3Cc2ccccc2Cl)CC1	CRFBP-R2 block 59.4
CCN(CC)c1ccc(/C=C(\C#N)C(=O)NCc2ccccc2)cc1	RTF Ca sens act 36.2 (no result: DDE Tn6 FP inh, Tn7 DDE FP)
O=C(NC(=S)Nc1ccc(F)cc1)c1ccc2c(c1)OCCO2	CRFR2-BP ag 92.5
COc1ccc(OCc2cccc(C(=O)Nn3cc([N+](=O)[O-])cn3)c2)cc1	CRFBP-R2 block 52.6
Cc1ccc(CNc2ccc3c(c2)ncn3C(C)C)cc1	CRFR2-BP ag 61
CC1(C)OC(=O)C(=Cc2ccc(-c3ccc(S(N)(=O)=O)cc3)o2)C(=O)O1	CRFBP-R2 block 81.2
O=C(Nc1ccc(F)cc1)Nc1c(-c2ccc(F)cc2)nc2ncccn12	none (no result: CRFBP-R2 block, RTF Ca sens act, RTF Ca sens inh, CRFR2-BP ag)
CC(C)(C)c1ccc(-c2nnc(SCC(=O)Nc3ccc4cn[nH]c4c3)n2-c2ccc(Cl)cc2)cc1	none (no result: CRFBP-R2 block, RTF Ca sens act, RTF Ca sens inh, CRFR2-BP ag)
O=C1c2ccccc2-c2onc3ccc(Oc4ccccc4)c1c23	RTF Ca sens act 31
COc1ccc(-c2cn(CCCOCc3ccccc3)nn2)cc1	none
COCOc1ccc(/C=C/C(=O)c2c(OCOC)cc(OCOC)c(CC=C(C)C)c2O)cc1OCOC	none (no result: RTF Ca sens act, RTF Ca sens inh, DDE Tn6 FP inh, Tn7 DDE FP)
COc1cc(NC(=S)NCCC(c2ccccc2)c2ccccc2)c(OC)cc1Cl	CRFBP-R2 block 64.7
COC(=O)c1sc(NC(=O)c2ccc([N+](=O)[O-])o2)c(C#N)c1C	CRFBP-R2 block 73.7
